The values that follow come from ChEMBL document CHEMBL2203154, “Synthesis, characterization and biological studies of diosgenyl analogues” (Bioorg Med Chem Lett, 2012).

Bounds are passed on as bounds.

For assay [1], the system named is Mus musculus. Description: Antiinflammatory activity in Kunming mouse assessed as inhibition of xylene-induced ear edema at 50 mg/kg, po administered for 3 days followed by xylene-challenge at 2 hrs post-last dose measured after 1 hr relative to vehicle-treated control. In kind it is functional. Put shortly:
(§1)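 Oral gavage in mice, test compounds suspended in 0.5% CMC at 100 mg/kg; aspirin group at 50 mg/kg. Ear edema induced with xylene; inhibition calculated versus the CMC vehicle group. Ten animals per group; data as mean ± SD, with significance versus CMC at p<0.05 or p<0.01.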

Assay [2] concerns Mus musculus. Nature of the assay: Antiinflammatory activity in Kunming mouse assessed as inhibition of xylene-induced ear edema at 100 mg/kg, po administered for 3 days followed by xylene-challenge at 2 hrs post-last dose measured after 1 hr relative to vehicle-treated control. In kind it is functional. Put shortly:
as §1

In assay [3] the test system is HepG2. Nature of the assay: Cytotoxicity against human HepG2 cells after 48 hrs by MTT assay. In kind it is functional, cell-based. As to conditions: HepG2, 48 h. The essentials: (§2)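 MTT assay on tumor cells exposed to compound for 48 h. IC50 is the concentration (μM) that inhibits growth by 50% relative to untreated cells. Values are means of at least 3 independent assays per compound.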

The nature of assay [4]: Cytotoxicity against mouse C26 cells after 48 hrs by MTT assay. As to conditions: C26, 48 h. Format: functional, cell-based. Put shortly: as §2
For assay [5], the system named is MDA-MB-231. Description: Cytotoxicity against human MDA-MB-231 cells after 48 hrs by MTT assay. Format: functional, cell-based. As to conditions: MDA-MB-231, 48 h. The essentials: as §2
In general terms: Tetrazolium assays rely on reduction of a dye to a coloured formazan, in cell work by metabolically active cells.

Regarding `CC(=O)Oc1ccccc1C(=O)O` [ASPIRIN], in assay [1], the inhibition in vivo at 50 mg/kg is 31.9%.
With `C[C@@H]1CC[C@@]2(OC1)O[C@H]1C[C@H]3[C@@H]4CC=C5C[C@@H](OC(=O)CCCCCNC(=O)c6ccccc6O)CC[C@]5(C)[C@H]4CC[C@]3(C)[C@H]1[C@@H]2C`, in assay [2], the inhibition in vivo at 100 mg/kg was found to be 42.6%. The half-inhibitory concentration (IC50) in assay [3], in assay [4] and in assay [5] was above 50 µM throughout.
`C[C@@H]1CC[C@@]2(OC1)O[C@H]1C[C@H]3[C@@H]4CC=C5C[C@@H](OC(=O)CN)CC[C@]5(C)[C@H]4CC[C@]3(C)[C@H]1[C@@H]2C` [GLYCINE DIOSGENYL ESTER]: the inhibition in vivo at 100 mg/kg in assay [2] turned out to be 30.6%. In addition, the figures for the IC50 in assay [3], in assay [4] and in assay [5] were above 50 µM, above 50 µM and 48.2 µM, respectively.
For `C[C@@H]1CC[C@@]2(OC1)O[C@H]1C[C@H]3[C@@H]4CC=C5C[C@@H](O)CC[C@]5(C)[C@H]4CC[C@]3(C)[C@H]1[C@@H]2C` [DISOGENIN], the inhibition in vivo at 100 mg/kg in assay [2] was found to be 32.2%. Moreover, the concentration for half-maximal inhibition (IC50) in assay [3], in assay [4] and in assay [5] was above 50 µM each time.
In the case of `C[C@@H]1CC[C@@]2(OC1)O[C@H]1C[C@H]3[C@@H]4CC=C5C[C@@H](OC(=O)CC[C@@H](N)C(=O)O[C@H]6CC[C@@]7(C)C(=CC[C@H]8[C@@H]9C[C@@H]%10O[C@]%11(CC[C@@H](C)CO%11)[C@@H](C)[C@@H]%10[C@@]9(C)CC[C@@H]87)C6)CC[C@]5(C)[C@H]4CC[C@]3(C)[C@H]1[C@@H]2C`, in assay [2], the inhibition in vivo at 100 mg/kg came out at 19.1%. Besides, the half-inhibitory concentration (IC50) in assay [3], in assay [4] and in assay [5] was above 50 µM each time.
Consider `CC(=O)Oc1ccccc1C(=O)NCC(=O)O[C@H]1CC[C@@]2(C)C(=CC[C@H]3[C@@H]4C[C@@H]5O[C@]6(CC[C@@H](C)CO6)[C@@H](C)[C@@H]5[C@@]4(C)CC[C@@H]32)C1`, for which, in assay [2], the inhibition in vivo at 100 mg/kg stood at 39.1%. Moreover, the IC50 in assay [3], in assay [4] and in assay [5] was above 50 µM in each case.
`C[C@@H]1CC[C@@]2(OC1)O[C@H]1C[C@H]3[C@@H]4CC=C5C[C@@H](OC(=O)[C@H](C)NC(=O)c6ccccc6O)CC[C@]5(C)[C@H]4CC[C@]3(C)[C@H]1[C@@H]2C`: the inhibition in vivo at 100 mg/kg in assay [2] stood at 35.8%. The concentration for half-maximal inhibition (IC50) in assay [3], in assay [4] and in assay [5] was above 50 µM in each case.
Consider `C[C@@H]1CC[C@@]2(OC1)O[C@H]1C[C@H]3[C@@H]4CC=C5C[C@@H](OC(=O)CC[C@@H](NC(=O)c6ccccc6O)C(=O)O[C@H]6CC[C@@]7(C)C(=CC[C@H]8[C@@H]9C[C@@H]%10O[C@]%11(CC[C@@H](C)CO%11)[C@@H](C)[C@@H]%10[C@@]9(C)CC[C@@H]87)C6)CC[C@]5(C)[C@H]4CC[C@]3(C)[C@H]1[C@@H]2C`, for which the inhibition in vivo at 100 mg/kg in assay [2] stood at 30.1%. Moreover, the IC50 in assay [3], in assay [4] and in assay [5] was above 50 µM throughout.
Turning to `C[C@@H]1CC[C@@]2(OC1)O[C@H]1C[C@H]3[C@@H]4CC=C5C[C@@H](OC(=O)[C@H](C)N)CC[C@]5(C)[C@H]4CC[C@]3(C)[C@H]1[C@@H]2C`, the inhibition in vivo at 100 mg/kg in assay [2] was 28.6%. Further, the IC50 in assay [3], in assay [4] and in assay [5] was above 50 µM throughout.
With `CC(=O)Oc1ccccc1C(=O)O[C@H]1CC[C@@]2(C)C(=CC[C@H]3[C@@H]4C[C@@H]5O[C@]6(CC[C@@H](C)CO6)[C@@H](C)[C@@H]5[C@@]4(C)CC[C@@H]32)C1`, the inhibition in vivo at 100 mg/kg in assay [2] was 46.5%. Also, the half-inhibitory concentration (IC50) in assay [3], in assay [4] and in assay [5] was above 50 µM in each case.
`C[C@@H]1CC[C@@]2(OC1)O[C@H]1C[C@H]3[C@@H]4CC=C5C[C@@H](OC(=O)CCCCCN)CC[C@]5(C)[C@H]4CC[C@]3(C)[C@H]1[C@@H]2C`: the inhibition in vivo at 100 mg/kg in assay [2] was 38.6%. Moreover, the figures for the 50% inhibitory concentration (IC50) in assay [3], in assay [4] and in assay [5] were 14.6 µM, 4.7 µM and 7.6 µM, respectively.
For the compound `C[C@@H]1CC[C@@]2(OC1)O[C@H]1C[C@H]3[C@@H]4CC=C5C[C@@H](O[C@@H]6O[C@H](CO)[C@@H](O[C@@H]7O[C@H](CO)[C@@H](O)[C@H](O)[C@H]7O)[C@H](O)[C@H]6O[C@@H]6O[C@@H](C)[C@H](O)[C@@H](O)[C@H]6O)CC[C@]5(C)[C@H]4CC[C@]3(C)[C@H]1[C@@H]2C` [DELTONIN], the IC50 in assay [3] amounted to 7.66 µM; in assay [4], 1.22 µM; in assay [5] it was 1.58 µM.

For orientation: inhibition in vivo means the drop in the measured response relative to a control, in per cent. Usually IC50 stands for the concentration needed to halve the response being measured. A lower IC50 goes with inhibition by little substance.
